Measurements as given in PMC6387783 (Chemistry & biodiversity, 2018).

Legend:
HEK293 cells = assay type: cell-based, human; conditions: peptide 2 μM with R18 1 μM vs peptide alone, HBSS, 10 min, 37 °C
Outline: (§1)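 Cells are seeded in μ-slide wells at 20% confluency (HEK293 in poly-L-lysine-coated wells) and grown 24 h, then washed with HBSS (Ca/Mg). Test peptide at 2 μM in HBSS, alone or with R18 1 μM, 10 min, 37 °C, dark; negative control R18 only. Cells washed five times, then live spinning-disk confocal imaging at 37 °C (FAM ex 488 nm, em 525/50 nm). Single-cell intensities background-corrected and normalized to control mean; 30 cells/condition; Kruskal–Wallis test.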

MCF-7 cells = assay type: cell-based, human; conditions: peptide 2 μM with R18 1 μM vs peptide alone, HBSS, 10 min, 37 °C
Outline: as §1

mice = conditions: intravenous (tail-vein injection), ref [1]; cited from earlier work

FAM-octaarginine amide [compound 1]
effect of membrane dye R18 on peptide permeation (HEK293 cells): significantly intensified permeation | effect of membrane dye R18 on peptide permeation (MCF-7 cells): significantly intensified permeation | toxicity (mice): highly toxic
